Consider twelve compounds from ChEMBL document CHEMBL1944504, “Toward the definition of stereochemical requirements for MT2-selective antagonists and partial agonists by studying 4-phenyl-2-propionamidotetralin derivatives” (J Med Chem, 2011).

Each structure is given as a SMILES string.

A short description of test [1]: Antagonist activity at human MT1 receptor expressed in […] NIH3T3 cells after 30 mins by [35S]GTPgammaS binding assay relative to melatonin. In kind it is functional.
Test [2] can be described thus: Displacement of 2-[125I]iodomelatonin from human MT1 receptor expressed in […] NIH3T3 cells after 90 mins. In kind it is cell-based. Summed up: (§1)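 Competition binding on membranes from NIH3T3 cells expressing the cloned human receptor (5−10 μg protein per tube). Incubation with 100 pM 2-[¹²⁵I]iodomelatonin for 90 min at 37 °C in 50 mM Tris-HCl, pH 7.4. Melatonin was tested at 10⁻¹⁰−10⁻⁶ M; nonspecific binding was defined with 10 μM melatonin. IC₅₀ came from nonlinear fitting and was converted to pKi by Cheng−Prusoff; values are means of ≥3 independent duplicate determinations.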

Test [3] can be described thus: Displacement of 2-[125I]iodomelatonin from human MT2 receptor expressed in […] NIH3T3 cells after 90 mins. In kind it is cell-based. Summed up:
as §1

Test [4] is described as follows: Antagonist activity at human MT2 receptor expressed in […] NIH3T3 cells after 30 mins by [35S]GTPgammaS binding assay relative to melatonin. In kind it is functional.
Test [5] is described as follows: Partial agonist activity at human MT1 receptor expressed in […] NIH3T3 cells after 30 mins by [35S]GTPgammaS binding assay relative to melatonin. In kind it is functional.
Test [6] is described as follows: Partial agonist activity at human MT2 receptor expressed in […] NIH3T3 cells after 30 mins by [35S]GTPgammaS binding assay relative to melatonin. In kind it is functional.

As for `CCC(=O)N[C@H]1Cc2ccccc2[C@@H](c2ccccc2)C1`, the Intrinsic activity in test [1] is given as 0.06; in test [4] it was 0.11. Moreover, the pKi is 6.59 in test [2] and 7.01 in test [3].

Turning to `CCC(=O)NC1=Cc2c(OC)cccc2C(c2ccccc2)C1` (racemic), the pKi is reported as 6.74 in test [2] and 7.11 in test [3]. In addition, the Intrinsic activity in test [5] is 0.32; in test [6], 0.49.

With `CCC(=O)NCC1=Cc2ccccc2C(c2ccccc2)C1` (racemic), the Intrinsic activity in test [1] is listed as 0.01; in test [4] it was 0.02. For the same compound, the figures for the pKi in test [2] and in test [3] were 7.69 and 8.46, respectively.

Take `CCC(=O)N[C@H]1Cc2c(OC)cccc2[C@H](c2ccccc2)C1` (racemic): the Intrinsic activity is 0.02 in test [1] and 0.21 in test [4]. Besides, the pKi in test [2] is 7.04; in test [3], 9.71.

Consider `CCC(=O)N[C@@H]1Cc2ccccc2[C@@H](c2ccccc2)C1`, for which the Intrinsic activity in test [1] is -0.23; in test [4], -0.14. Further, the pKi in test [2] is 5.67; in test [3] it was 6.1.

`CCC(=O)NC1=Cc2ccccc2C(c2ccccc2)C1` (racemic): the Intrinsic activity in test [1] stood at 0.14; in test [6] it was 0.59. For the same compound, the pKi in test [2] was found to be 7.3; in test [3], 7.43.

Turning to `CCC(=O)N[C@@H]1Cc2ccccc2[C@H](c2ccccc2)C1` (racemic), the Intrinsic activity is reported as 0.23 in test [1] and 0.46 in test [6]. Moreover, the pKi in test [2] is 7.12; in test [3], 9.16.

For the compound `CCC(=O)N[C@H]1Cc2ccccc2[C@H](c2ccccc2)C1` (racemic), the pKi in test [2] is given as 6.65; in test [3], 8.06. Moreover, the Intrinsic activity in test [5] is on record as 0.41; in test [6], 0.4.

As for `CCC(=O)N[C@H]1Cc2ccccc2[C@H](c2ccccc2)C1`, the figures for the pKi in test [2] and in test [3] were 6.89 and 8.02, respectively. Also, the Intrinsic activity in test [5] amounted to 0.33; in test [6], 0.48.

With `CCC(=O)N[C@@H]1Cc2c(OC)cccc2[C@H](c2ccccc2)C1` (racemic), the figures for the Intrinsic activity in test [1] and in test [6] were 0.2 and 0.44, respectively. Further, the results for the pKi in test [2] and in test [3] were 7.83 and 10.22, respectively.

For the compound `CCC(=O)N[C@@H]1Cc2ccccc2[C@H](c2ccccc2)C1`, the figures for the Intrinsic activity in test [1] and in test [6] were 0.15 and 0.45, respectively. The results for the pKi in test [2] and in test [3] were 7.02 and 9.26, respectively.

On to `CCC(=O)N[C@@H]1Cc2c(Br)cccc2[C@H](c2ccccc2)C1` (racemic), for which the values for the pKi in test [2] and in test [3] were 7.99 and 10.85, respectively. Further, the results for the Intrinsic activity in test [5] and in test [6] were 0.49 and 0.65, respectively.
